Columns and labels:
ABCG2 [1] = molecular target: T1, ABCG2 (Homo sapiens, UniProt Q9UNQ0); test: Activation of human ABCG2-mediated ATPase activity preincubated for 2 mins followed by ATP addition at 100 nM and measured after 20 mins by colorimetric assay relative to control; details: read-out: Activity
T1 sequence (Q9UNQ0 whole entry): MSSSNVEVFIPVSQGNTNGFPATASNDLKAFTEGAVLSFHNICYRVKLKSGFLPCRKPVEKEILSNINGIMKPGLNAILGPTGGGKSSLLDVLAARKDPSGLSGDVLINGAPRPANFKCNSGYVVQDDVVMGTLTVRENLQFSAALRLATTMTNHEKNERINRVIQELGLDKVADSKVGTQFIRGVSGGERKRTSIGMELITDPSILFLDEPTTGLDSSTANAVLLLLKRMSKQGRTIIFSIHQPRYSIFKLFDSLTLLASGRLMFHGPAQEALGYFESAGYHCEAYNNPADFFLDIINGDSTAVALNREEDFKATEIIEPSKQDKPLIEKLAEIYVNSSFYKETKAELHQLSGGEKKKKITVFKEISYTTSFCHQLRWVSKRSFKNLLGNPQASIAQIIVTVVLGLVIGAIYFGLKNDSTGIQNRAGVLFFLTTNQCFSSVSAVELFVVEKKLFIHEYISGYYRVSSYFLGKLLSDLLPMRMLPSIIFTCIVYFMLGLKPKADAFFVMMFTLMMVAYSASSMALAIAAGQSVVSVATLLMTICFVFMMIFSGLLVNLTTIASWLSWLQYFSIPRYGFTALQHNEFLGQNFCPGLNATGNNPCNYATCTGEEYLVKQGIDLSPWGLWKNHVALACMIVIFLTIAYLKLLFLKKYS
In short: (§1)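 Total membrane vesicles from High-Five insect cells expressing human ABCG2 (hypotonic lysis, differential centrifugation), 10 μg protein/tube, in MES-Tris pH 6.8 buffer with KCl, MgCl2, NaN3, EGTA, ouabain, DTT. Compound in DMSO added ± sodium orthovanadate (0.3 mM), DMSO control. Preincubated 2 min at 37°C, then 5 mM ATP, 20 min. SDS stop, Pi measured colorimetrically. Three independent experiments in duplicate, mean ± SE.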

[2] = molecular target: T2, Broad substrate specificity ATP-binding cassette transporter ABCG2 (Homo sapiens, UniProt Q9UNQ0); test: Inhibition of human ABCG2 in human R5 cells assessed as inhibition of mitoxantrone efflux measured by flow cytometric analysis; format: cell-based
T2 sequence (Q9UNQ0 whole entry): T1 sequence (Q9UNQ0 whole entry)
In short: (§2)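 HEK293 cells transfected with full-length ABCG2 (R-5) or empty pcDNA vector, grown in MEM with 10% FBS and 2 mg/ml G418. Cells incubated in IMDM with 5% FBS, 5 μM mitoxantrone (final) ± compound, 37°C for 45 min. Washed in cold IMDM, resuspended in cold PBS with 1% BSA, read by flow cytometry.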

[3] = molecular target: T2, Broad substrate specificity ATP-binding cassette transporter ABCG2; test: Activation of human ABCG2-mediated ATPase activity preincubated for 2 mins followed by ATP addition and measured after 20 mins by colorimetric assay; in short: as §1
Adenosine receptor A3 [4] = molecular target: T3, Adenosine receptor A3 (Homo sapiens, UniProt P0DMS8); test: Binding affinity towards human adenosine A3 receptor
T3 sequence (P0DMS8 whole entry): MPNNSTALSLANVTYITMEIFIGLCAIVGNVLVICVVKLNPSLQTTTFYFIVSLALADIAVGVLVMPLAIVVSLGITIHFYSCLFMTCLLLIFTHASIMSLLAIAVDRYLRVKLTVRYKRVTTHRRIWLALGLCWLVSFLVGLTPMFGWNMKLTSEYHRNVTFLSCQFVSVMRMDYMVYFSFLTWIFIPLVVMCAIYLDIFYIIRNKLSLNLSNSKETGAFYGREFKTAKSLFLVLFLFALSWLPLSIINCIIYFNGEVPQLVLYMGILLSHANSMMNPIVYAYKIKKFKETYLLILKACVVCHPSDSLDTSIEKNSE

ABCG2 [5] = molecular target: T1, ABCG2; test: Inhibition of human ABCG2 in human R5 cells assessed as inhibition of mitoxantrone efflux at 10 uM measured by flow cytometric analysis relative to control; format: cell-based; details: probe mitoxantrone; in short: as §2
Adenosine receptor A3 [6] = molecular target: T4, Adenosine receptor A3 (Mus musculus, UniProt Q61618); test: Binding affinity towards mouse adenosine A3 receptor
T4 sequence (Q61618 whole entry): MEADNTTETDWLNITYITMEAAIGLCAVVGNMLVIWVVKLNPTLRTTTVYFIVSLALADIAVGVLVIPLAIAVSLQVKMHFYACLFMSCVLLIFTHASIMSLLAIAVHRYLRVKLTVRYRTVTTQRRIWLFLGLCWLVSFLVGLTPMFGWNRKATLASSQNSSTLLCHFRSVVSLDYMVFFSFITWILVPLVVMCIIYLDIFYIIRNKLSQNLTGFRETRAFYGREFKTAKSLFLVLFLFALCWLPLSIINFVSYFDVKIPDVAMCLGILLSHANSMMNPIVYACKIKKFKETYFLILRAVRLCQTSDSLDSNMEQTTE

ABCG2 [7] = molecular target: T1, ABCG2; test: Activation of human ABCG2-mediated ATPase activity preincubated for 2 mins followed by ATP addition at 5 uM and measured after 20 mins by colorimetric assay relative to control; details: read-out: Activity; in short: as §1
ABCG2 [8] = molecular target: T1, ABCG2; test: Activation of human ABCG2-mediated ATPase activity preincubated for 2 mins followed by ATP addition at 0.5 uM and measured after 20 mins by colorimetric assay relative to control; details: read-out: Activity; in short: as §1
ABCG2 [9] = molecular target: T1, ABCG2; test: Inhibition of human ABCG2-mediated ATPase activity preincubated for 2 mins followed by ATP addition at 10 uM and measured after 20 mins by colorimetric assay relative to control; in short: as §1
ABCG2 [10] = molecular target: T1, ABCG2; test: Inhibition of human ABCG2-mediated ATPase activity preincubated for 2 mins followed by ATP addition at 2.5 uM and measured after 20 mins by colorimetric assay relative to control; in short: as §1
[11] = molecular target: T2, Broad substrate specificity ATP-binding cassette transporter ABCG2; test: Inhibition of human ABCG2-mediated ATPase activity preincubated for 2 mins followed by ATP addition and measured after 20 mins by colorimetric assay; in short: as §1

| Structure (SMILES) | activity at 20 min, 0.1 µM (ABCG2 [1]) [%] | IC50 [2] [nM] | EC50 [3] [nM] | Ki (Adenosine receptor A3 [4]) [nM] | inhibition at 10 µM (ABCG2 [5]) [%] | Ki (Adenosine receptor A3 [6]) [nM] | activity at 20 min, 5 µM (ABCG2 [7]) [%] | activity at 20 min, 0.5 µM (ABCG2 [8]) [%] | inhibition at 20 min, 10 µM (ABCG2 [9]) [%] | inhibition at 20 min, 2.5 µM (ABCG2 [10]) [%] | IC50 [11] [nM] |
| --- | --- | --- | --- | --- | --- | --- | --- | --- | --- | --- | --- |
| COc1cc(CCNC2=NC(C#Cc3ccc(Cl)s3)=NC3=NC=NC32)ccc1O (stereo not drawn) | 111 | 4980 | 13.2 | 6820 | 110 |  |  |  |  |  |  |
| CCOC(=O)C12CC1[C@@H](n1ccc3c(NCCc4ccccc4)nc(C#Cc4ccccc4)nc31)[C@H](O)[C@@H]2O (single isomer, unassigned) | 77.3 | 440 | 13.2 |  | 92.6 | > 10000 |  |  |  |  |  |
| CCOC(=O)C12CC1[C@@H](n1ccc3c(NCCCc4ccc(OC)c(O)c4)nc(C#Cc4ccc(Cl)s4)nc31)[C@H](O)[C@@H]2O (single isomer, unassigned) | 74.2 | 600 | 24.3 | ≥ 99 | 109 |  |  |  |  |  |  |
| CNC(=O)C12CC1[C@@H](n1cnc3c(NCc4cccc(Cl)c4)nc(C#Cc4ccc(F)c(F)c4)nc31)[C@H](O)[C@@H]2O (single isomer, unassigned) |  |  | 80 |  | 99.2 |  | 56.8 | 74.4 |  |  |  |
| CNC(=O)C12CC1[C@@H](n1cnc3c(NCc4cccc(-n5cc(-c6ccc(F)c(F)c6)nn5)c4)nc(C#Cc4cc(F)c(F)c(F)c4)nc31)[C@H](O)[C@@H]2O (single isomer, unassigned) |  |  |  |  | 105 |  |  |  | 48.9 | 38.9 | 4010 |

From ChEMBL document CHEMBL5154735, “Interaction of A3 adenosine receptor ligands with the human multidrug transporter ABCG2” (Eur J Med Chem, 2022)
